# The sample as a whole holds a higher share of hits than the screen did.
# H69AR growth 86K: blocks growth of human H69AR lung tumor cells; H69AR lung tumor viability, ATP luminescence, 72 h; stronger effect = lower value; viability, % at 10 µM; hit rate 6% among 85,000; AID 598;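 active = viability at or below 40%; inactive = viability above 40%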;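 note: multidrug resistant small cell line overexpressing MRP-1 efflux transporter; 100% = mean luminescence of untreated control wells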
# Lung fibro prol: blocks proliferation of human lung fibroblasts; hit rate 1.1% among 85,000; LL 47 human lung fibroblast viability, ATP luminescence; stronger effect = lower value; viability, % at 10 µM;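 active = viability at or below 50% in the single dose screen; inactive = viability above 50%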;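 note: compound exposure lasted 72 h before the ATP readout; 100% = median luminescence of untreated cell-only wells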
#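 Assay system: human lung fibroblast line LL 47, low passage. Input: 1,150 fibroblasts seeded per well. Times: overnight cell rest, 72 h compound treatment at 37 °C. Evaluation: % viability of median cell-only signal. Technique: luminescent ATP detection, CellTiter-Glo. Control set: cell-only wells, no compound.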
# PTEN del growth: suppresses growth of cells with PTEN deletion; hit rate 1.2% among 140,000; viability, % at 10 µM; HCT116 PTEN-null viability, CellTiter-Glo, 60 h; stronger effect = lower value;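 active = viability at or below a set limit, 4 SD under the median of all tested compounds, cut at about 3.7% in these data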;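 note: PTEN knockout HCT116 line with beta catenin targeted HCT116 as companion control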
# bCat KO growth: beta-catenin-lacking colon tumor cell growth suppression | viability, % at 10 µM | AID 818 | HCT116 beta-catenin knockout viability, CellTiter-Glo, 60 h; stronger effect = lower value | hit rate 1.5% among 140,000;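 active = viability at or under a set limit, the compound median less 4 SD, cut at about 6% in these data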;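 note: 0% = Hyamine 1622 control at 20 µM and 100% = untreated cell control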
# HUVEC prolif 384: human endothelial cell proliferation inhibition | HUVEC proliferation, CellTiter-Glo luminescence, 72 h; stronger effect = lower value | viability, % at 10 µM (by protocol) | hit rate 1.1% among 86,000 | AID 648;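 active = viability at or below 30%; inactive = viability above 30%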;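 note: 100% = median luminescence of DMSO-only cell control wells on each plate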
# The depositor's hits bear a star; x = no result shown.
SMILES,H69AR growth 86K,Lung fibro prol,PTEN del growth,bCat KO growth,HUVEC prolif 384
c1ccc(Nc2nc(-c3ccccn3)cs2)cc1,37*,80,69,73,71
Cc1c(-c2ccccc2)sc(N)c1C(=O)N1CCOCC1,102,103,92,90,103
Cn1c(C(=O)N2CCCC2)cc2c(=O)n(C)c3ccccc3c21,80,93,105,95,100
Cc1ccc(S(=O)(=O)Nc2cc(C(=O)Nc3cc(C)cc(C)c3)ccc2Cl)cc1,x,x,86,97,x
CCOC(=O)c1cccc(NC(=O)CSc2nc3ccccc3c(=O)n2CCOC)c1,59,95,58,67,89
Oc1c(Cl)cc(Cl)cc1Sc1cc(Cl)cc(Cl)c1O,14*,84,4,4.0*,33
CCn1cc(CNC(=O)CCSc2nc(-c3ccco3)cc(C(F)(F)F)n2)cn1,32*,100,54,67,82
c1ccc(Nc2nc(N3CCCCC3)nc(N3CCCCC3)n2)cc1,91,92,86,81,87
Cc1cc(NC(=O)CSc2nc3ccccc3c(=O)n2-c2ccccc2)no1,x,x,91,99,x
CC(=O)Nc1ccc(OCC(O)Cn2nc(C)c(Br)c2C)cc1 (configuration not stated),88,100,95,96,100
CCOc1ccc(CN2CCN(c3cc(C)nc4c5c(C)cc(C)nc5nn34)CC2)cc1,32*,94,95,92,87
COC(=O)c1cccc(NS(=O)(=O)c2ccc(OC)cc2)c1C,23*,86,27,23,60
COc1ccccc1-n1cnc2cc(NCc3cccs3)ccc21,27*,46*,15,18,41
Cc1cccc(NC(=O)c2ccccc2O)c1C,53,90,89,82,99
CCOC(=O)CSc1nnc(SCCN2C(=O)c3ccccc3C2=O)s1,94,104,109,97,94
O=C(c1ccccc1)N1CCN(c2ncnc3sc4c(c23)CCC4)CC1,63,101,62,53,78
O=C(CSc1nnc(-c2cccs2)n1Cc1ccco1)Nc1ccc2c(c1)OCO2,108,102,95,98,94
COc1ccc(OCC(=O)N2CCN(C(=O)COc3ccc(Br)cc3)CC2)cc1,28*,100,81,85,82
O=C1c2[nH]nc(-c3ccccc3O)c2C(c2ccc(F)cc2)N1CC1CCCO1 (configuration not stated),64,86,81,89,100
CCN(CC)S(=O)(=O)c1ccc(C)c(NC(=O)CSc2nc3ccc(C)cc3[nH]2)c1,x,x,58,67,x
Cc1ccnc(Sc2ccc([N+](=O)[O-])cc2[N+](=O)[O-])n1,x,x,6,5.2*,x
COc1ccccc1NC(=O)CN1CCN(CC(=O)Nc2ccc(Cl)c(C(F)(F)F)c2)CC1,27*,83,38,37,66
Cc1sc(NC(=O)c2ccc(Br)s2)c(C(N)=O)c1C,50,84,85,84,94
Cn1c(=O)c2c(nc(Sc3n[nH]c(N)n3)n2Cc2ccccc2Cl)n(C)c1=O,86,104,100,96,109
COc1cc(-c2nnc(SCC3(c4ccccc4)OCCO3)o2)cc(OC)c1OC,x,x,73,84,x
SMILES,H69AR growth 86K,Lung fibro prol,PTEN del growth,bCat KO growth,HUVEC prolif 384
O=C1N/C(=C\c2ccc(O)cc2)C(=O)c2ccccc21,x,x,7,5.8*,x
CCOC(=O)N1CCN(C(=O)N2CCOCC2)CC1,84,100,93,93,96
CC(C)(C)C1CCc2c(sc(NC(=O)c3ccco3)c2C(N)=O)C1 (configuration not stated),39*,59,51,41,75
C/C(=N/NC(=O)Cc1cccs1)c1ccco1,x,x,92,97,x
CCCn1cnc2c(c1=O)c1nc3ccccc3nc1n2CCC1=CCCCC1,73,97,96,95,75
CCOc1ccccc1NC(=O)CCSc1nc2n[nH]c(C)c2c(=N)n1-c1ccccc1Cl,6.5*,56,15,14,52
COc1ccc(C(=O)/C=C(\C)Nc2ccc(NC(C)=O)cc2)cc1,x,x,89,104,x
COc1ccc(OC)c(NS(=O)(=O)c2ccc(NC(C)=O)cc2)c1,34*,93,67,76,91
CN(C)S(=O)(=O)c1ccc2[nH]cc(/C=C/c3nc4ccccc4c(=O)n3-c3ccccc3)c2c1,37*,73,60,45,57
COc1cc(C2Nc3cccc4cccc(c34)N2)cc(OC)c1O,19*,107,89,91,82
Cc1cccc(CSc2cccc3cccnc23)c1,x,x,2.8*,4.9*,x
Cc1ccc(CSCCNC(=O)CSc2ccccc2)cc1,x,x,96,97,x
Cc1nonc1NC(=O)CSc1nc2cc(Cl)ccc2c2c1CCCC2,60,101,77,89,61
COc1cc(/C=C/C(=O)c2ccc(C)cc2)ccc1OCC#N,x,x,2.0*,5.6*,x
O=C(OCC(=O)N1CCN(c2ccccc2)CC1)c1ccco1,29*,94,96,96,109
CCN(CC)S(=O)(=O)c1ccc(C(=O)OCn2c(SC)nnc(C)c2=O)cc1,x,x,93,91,x
COc1cc(OC)cc(-c2nnc(SCC(=O)Nc3cc(C)on3)o2)c1,66,74,x,x,94
CCOC(=O)CSC1=C(C#N)C(c2ccc(C)o2)CC(=O)N1 (configuration not stated),94,49*,16,12,33
O=C(CCc1ccccc1)Nc1ccc(Cl)cn1,30*,57,23,22,53
O=C(CN1CC(c2ccccc2)CC1=O)N/N=C/c1cc(Br)ccc1O (configuration not stated),x,x,8,8,x
CN(C)CCOc1ncnc2c1oc1ccccc12,87,101,105,106,94
CCOC(=O)Cc1nnc2c(Nc3ccc(Cl)cc3)nc3nonc3n12,14*,71,26,33,38
CCOC(=O)Cn1nnnc1C(CC)N(Cc1cccs1)Cc1cc2cc(C)ccc2[nH]c1=O (configuration not stated),72,101,52,55,86
Cc1csc(NC(=O)c2nc(-c3ccccc3)n(-c3ccccc3)n2)n1,26*,x,50,50,102
C/C(=N\NC(=O)CC1N=C(Cc2ccccc2)NNC1=O)c1ccc(Cl)cc1Cl (configuration not stated),69,104,69,69,70
Cc1cc(C=O)c2c(c1)C=CC1(Oc3ccccc3C(=O)N1C)O2 (configuration not stated),22*,95,58,57,80
Cc1cc(S(=O)(=O)Nc2ccc3ccccc3c2)c(C)s1,12*,72,23,14,55
O=C(CSc1nnc(Cc2cccs2)n1-c1ccccc1)NCc1ccc2c(c1)OCO2,97,x,96,90,103

# Screens as filed in PubChem.
